A selection: hits, their analogues and other compounds. The true share with any hit is near 3.1%.
SENP6 inh: SENP6 protease inhibitors, primary screen, biochemical, luminescence, uHTS; Sentrin-specific protease 6 (Homo sapiens), Q9GZR1; actives 1.8% (n = 330,000); inhibition, % at 10 µM; Recombinant SENP6 catalytic domain, aminoluciferin luminescence; AID 2599, 2010;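 active means inhibition above about 50% at the single tested dose, limit read from the data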;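 further: plate controls were DMSO wells with enzyme for no effect and DMSO wells lacking enzyme for full effect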
Apaf-1 inh: inhibitors of human Apaf-1 apoptosome, primary screen, biochemical, DEVD-Rh110 fluorescence, uHTS. reconstituted apoptosome caspase-3 activity. Apoptotic protease-activating factor 1 (Homo sapiens), O14727. actives 0.71% (n = 330,000). inhibition, % at 20 µM. AID 489030, 2010; active means inhibition of at least 40% at 20 µM;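 further: plate controls were DMSO wells for no effect and DEVD-CHO caspase inhibitor wells for full effect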
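Material: cell-free apoptosome with Apaf-1, procaspase-3 and caspase-9; Buffer or medium: Hepes pH 7.5 with detergent and BSA; Reagent: cytochrome c trigger plus (Z-DEVD)2-Rh110 caspase-3 substrate; Times: compound with Apaf-1, dATP, procaspase-3 30 min, then 50 min reaction, room temperature; Technique: Rh110 fluorescence intensity.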
SENP8 block-1: SENP8 protease inhibitors, primary screen, biochemical, luminescence; Sentrin-specific protease 8 (Homo sapiens), Q96LD8; purified SENP8, Z-RLRGG-aminoluciferin cleavage; inhibition, % at 10 µM; actives 1.2% (n = 330,000); in the data active means inhibition above about 50%
Target sequence (Q96LD8 whole entry, looked up): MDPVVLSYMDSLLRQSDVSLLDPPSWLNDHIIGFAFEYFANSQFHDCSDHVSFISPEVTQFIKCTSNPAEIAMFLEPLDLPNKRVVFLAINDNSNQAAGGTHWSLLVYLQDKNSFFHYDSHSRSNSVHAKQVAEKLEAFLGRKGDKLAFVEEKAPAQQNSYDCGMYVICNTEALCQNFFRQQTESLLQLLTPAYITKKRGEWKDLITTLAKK
SENP8 block-2: human SENP8 protease inhibitors, primary screen, biochemical, fluorescence, Nedd8 protein substrate, uHTS; Sentrin-specific protease 8 (Homo sapiens), Q96LD8; recombinant SENP8; inhibition, % at 20 µM; actives 0.64% (n = 360,000); in the data active means inhibition mostly above about 40%, no sharp cut-off; inactive means mostly below about 27%
SENP7 inh: SENP7 protease inhibitors, primary screen, biochemical, luminescence, uHTS; recombinant SENP7, Z-RLRGG-aminoluciferin luminescence, 40 min; inhibition, % at 5 µM; actives 1.5% (n = 330,000);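 active means inhibition above about 50% at the single test dose, limit read from the data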;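 further: plate controls were DMSO with enzyme for no effect and no enzyme buffer wells for full effect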
Target sequence (Q9BQF6 706-1050 limits assumed): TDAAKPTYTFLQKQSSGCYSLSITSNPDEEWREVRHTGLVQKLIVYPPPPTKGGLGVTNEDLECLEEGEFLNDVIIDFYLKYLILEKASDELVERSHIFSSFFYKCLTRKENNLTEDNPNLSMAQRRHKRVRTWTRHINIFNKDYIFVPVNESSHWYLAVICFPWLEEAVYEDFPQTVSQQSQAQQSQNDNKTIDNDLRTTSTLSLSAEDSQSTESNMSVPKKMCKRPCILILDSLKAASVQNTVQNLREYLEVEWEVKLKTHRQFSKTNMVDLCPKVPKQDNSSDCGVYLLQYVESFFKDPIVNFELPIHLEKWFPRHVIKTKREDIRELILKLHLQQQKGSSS
UBC13 inh: UBC13 polyubiquitin chain formation inhibitors, primary screen, biochemical, TR-FRET, uHTS; inhibition, % at 20 µM; actives 0.47% (n = 330,000); in the data active means inhibition above about 45%, passing the limit was not always enough
SENP8 conf: SENP8 protease inhibitors, retest, confirmation, biochemical, luminescence, single concentration; inhibition, % at 12.5 µM; shares compounds with SENP7 inh; Recombinant SENP8, Z-RLRGG-aminoluciferin luminescence, 60 min; actives 40% (n = 6,200);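 active means mean inhibition across replicates above about 50%, limit read from the data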
SENP6 confirm: SENP6 protease inhibitors, confirmation, biochemical, luminescence, single concentration; actives 58% (n = 6,200); recombinant SENP6, Z-RLRGG-aminoluciferin luminescence; shares compounds with SENP7 inh; inhibition, % at 12.5 µM
SENP7 conf: SENP7 protease inhibitors, retest, confirmation, biochemical, luminescence, single concentration; shares compounds with SENP7 inh; recombinant SENP7, Z-RLRGG-aminoluciferin luminescence, 40 min; inhibition, % at 12.5 µM; actives 69% (n = 6,200)
Casp3 select: caspase-3 protease inhibitors, confirmation, selectivity assay for SENP inhibitor project, biochemical, single concentration; shares compounds with SENP7 inh; purified caspase-3, Z-DEVD-aminoluciferin luminescence, 60 min; inhibition, % at 12.5 µM; actives 60% (n = 6,200);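 active means mean inhibition above about 50%, limit read from the data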;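 further: plate controls were enzyme with DMSO for no effect and wells without caspase-3 for full effect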
Luc interf: counter-screen for SENP inhibitors: luminescence interference; inhibition, % at 12.5 µM; AID 488919; actives 39% (n = 6,200); shares compounds with SENP7 inh; Pre-incubated SENP8/Z-RLRGG-aminoluciferin, luciferase luminescence interference;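 active means mean inhibition above about 50% when retested at one dose, limit read from the data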;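 further: plate controls were DMSO wells with completed reaction for no effect and substrate without enzyme for full effect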
An asterisk follows results filed as active; . = no result shown.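 How the source made its calls, unless noted: active means mean inhibition above about 50% in the one-dose retest (limit read from the data); inactive means the rest.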

SMILES | SENP6 inh | Apaf-1 inh | SENP8 block-1 | SENP8 block-2 | SENP7 inh | UBC13 inh | SENP8 conf | SENP6 confirm | SENP7 conf | Casp3 select | Luc interf
CCNc1nc(N)nc(-c2cc(Cl)ccc2O)n1 | 83* | -5 | 55* | -297 | 65* | 22 | 72* | 69* | 90* | 44 | 10
O=C(O)COn1c(-c2ccccc2)nc2ccc(Cl)cc21 | -18 | 3 | -2 | -4 | -4 | 2 | . | . | . | . | .
COc1ccc(C(O)c2ncc(-c3ccc4ccccc4c3)[nH]2)cc1 (stereo not drawn) | . | . | . | -239 | . | . | . | . | . | . | .
O=C(Nc1scc(-c2cccs2)c1C(=O)O)c1cccs1 | 87* | 23 | 76* | -127 | -8 | -8 | -20 | 80* | 95* | 80* | 85*
CC(C)n1cc(/C=N/Nc2ccc(C(=O)O)cc2)c2ccccc21 | 82* | 8 | 80* | -286 | 61* | 0 | 90* | 89* | 96* | 61* | 55*
Cc1c(C(=O)Nc2ccccc2)csc1-c1ccccc1 | 57* | 1 | 60* | 22 | 95* | -1 | -27 | 42 | 84* | 46 | -4
CCCS/C(N)=N/N=C/c1cc(C)ccc1O | 53* | 8 | 10 | 32 | 11 | -6 | 20 | 17 | 59* | 20 | 17
CCOC(=O)c1ccccc1NC(=O)/C=C/C(=O)O | -27 | -1 | 1 | -176 | -1 | 3 | . | . | . | . | .
Cc1ccccc1C(=O)NC(=S)Nc1ccccc1C(=O)O | -24 | -2 | -10 | -36 | -2 | -6 | . | . | . | . | .
O=C(CCCN1C(=O)/C(=C/c2ccccc2Cl)SC1=S)N1CCCC1 | 74* | 22 | 84* | 22 | 68* | -9 | 85* | 84* | 88* | 61* | 28
CC(C)C[C@H]1COc2cc(N3CCC[C@H]3CO)ccc2S(=O)(=O)N1 | . | . | . | 6 | . | . | . | . | . | . | .
Clc1ccc(-c2nc(-c3ccncc3)no2)c(Cl)c1 | 63* | -15 | 58* | 26 | 77* | 4 | 8 | 10 | 26 | 20 | 10
COC(=O)c1cccc(CN2C(=O)C(C)Oc3ccc(C)cc32)c1 (stereo not drawn) | . | . | . | 10 | . | . | . | . | . | . | .
O=C(Nc1ccc2c(c1)OCCO2)c1ccc(Cl)c(Cl)c1 | 77* | 6 | 59* | 16 | 67* | -9 | 53* | 55* | 93* | 51* | 26
COc1ccc(C2CC3(CC(C)(C)NC(=S)N3)Oc3cc(O)cc(C)c32)cc1 (stereo not drawn) | -6 | 13 | -9 | 31 | 5 | 4 | . | . | . | . | .
Nc1cccc2c1C(=O)N(Cc1cccc(Cl)c1)C2=O | 13 | -1 | 2 | -438 | 7 | 39 | . | . | . | . | .
Cc1cnc(NC(=O)c2ccc3c(c2)OCCO3)s1 | 91* | 0 | 84* | -411 | 92* | -2 | 47 | 84* | 97* | 79* | 0
COC(=O)c1ccc2nc(-c3ccco3)c(Cc3cccc(F)c3)n2c1 | . | . | . | -371 | . | . | . | . | . | . | .
O=C(Nc1nsc(-c2ccccc2)n1)c1ccc(F)cc1 | 16 | 16 | -9 | -10 | 4 | -6 | . | . | . | . | .
CCCSc1ccc(C(=O)Nc2ccc(F)cc2F)cn1 | 52* | -1 | 36 | 14 | 68* | 12 | 1 | -1 | 19 | 22 | -7
COc1ccc(-c2cc(-c3ccc(Cl)cc3)n[nH]2)c(O)c1 | 70* | 15 | 64* | 19 | 64* | 8 | 25 | 48 | 87* | 14 | 66*
COc1nsnc1NS(=O)(=O)c1ccc(NC(=S)NC(=O)c2cccnc2)cc1 | 54* | -1 | 24 | 16 | 30 | -4 | 55* | 51* | 82* | 84* | 55*
O=C(NC(=S)Nc1cccc(CO)c1)c1ccc(-c2ccccc2)cc1 | 56* | 19 | 27 | 6 | 10 | 7 | 6 | -2 | 15 | 4 | -1
COc1ccc(C2=NN3C(C2)c2ccccc2OC32C(=O)N(C)c3ccccc32)cc1 (stereo not drawn) | 91* | 33 | 79* | -452 | 80* | -15 | 12 | 4 | 14 | 8 | 5
CC(=O)Nc1ccc(-c2ccnc3c2CC(C)(C(=O)NCc2ccc(N4CCN(C)CC4)cc2)O3)cc1 (stereo not drawn) | . | . | . | 6 | . | . | . | . | . | . | .
SMILES | SENP6 inh | Apaf-1 inh | SENP8 block-1 | SENP8 block-2 | SENP7 inh | UBC13 inh | SENP8 conf | SENP6 confirm | SENP7 conf | Casp3 select | Luc interf
Cc1cccc(C)c1NC(=O)CN(C)C(=O)C(c1ccccc1)c1ccccc1 | 13 | 3 | 1 | 4 | 91* | -1 | -4 | -3 | -7 | -3 | -4
CCOc1ccc(/C=N/NC(=O)c2ccc(Cn3cc(Br)cn3)o2)cc1 | 55* | -7 | 3 | -48 | 8 | 9 | 22 | 17 | 57* | 23 | 50
COc1cc2c(C#N)c(N3CCN(C)CC3)nc(N)c2c(N)n1 | 59* | 19 | 1 | -275 | 55* | -4 | -16 | -4 | -6 | -3 | -13
Cc1cn([C@H]2C[C@H](O)[C@@H](/C=C/C(=O)NCCC(C)C)O2)c(=O)[nH]c1=O | . | . | . | 19 | . | . | . | . | . | . | .
O=c1oc2cc(OCc3ccc([N+](=O)[O-])cc3)ccc2c2c1CCCC2 | 13 | 1 | 2 | -39 | 13 | -2 | . | . | . | . | .
O=C(/C=C/Nc1ccc(Br)cn1)c1cccc(OC(F)F)c1 | 40 | -3 | 49 | -263 | 62* | 7 | 15 | 31 | 34 | 17 | 1
COc1ccc(-c2cc(C(=O)N3CCCCCC3)no2)cc1 | 57* | 7 | 38 | 21 | 48 | 5 | 41 | 50* | 83* | 56* | 24
